Test results taken from ChEMBL document CHEMBL1137257, “Synthesis and evaluation of thiazepines as interleukin-1beta converting enzyme (ICE) inhibitors” (Bioorg Med Chem Lett, 2006).

Key:
[1] = system: THP-1; assay: Inhibition of LPS-induced ILbeta1 release in human THP1 cells; assay type: functional, cell-based
Outline: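 Human monocytic THP-1 cells (2 × 10⁶/ml, RPMI 1640) were preincubated 15 min with or without compound added as DMSO solutions, with test concentrations starting at 1 nM. Cells were then stimulated with LPS for 4 h and centrifuged. Inhibition of IL-1β production was measured.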

[2] = organism: Homo sapiens; assay: Selectivity for ICE over Caspase 8
[3] = molecular target: Caspase-8 (Homo sapiens, UniProt Q14790); assay: Inhibition of Caspase 8
Sequence of Caspase-8 (Q14790 217-374 limits assumed): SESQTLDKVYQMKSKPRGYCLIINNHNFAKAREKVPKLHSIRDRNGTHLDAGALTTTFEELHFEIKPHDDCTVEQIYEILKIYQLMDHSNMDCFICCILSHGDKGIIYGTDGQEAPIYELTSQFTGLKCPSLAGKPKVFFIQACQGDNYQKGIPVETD
Sequence of Caspase-8 (Q14790 385-479 limits assumed): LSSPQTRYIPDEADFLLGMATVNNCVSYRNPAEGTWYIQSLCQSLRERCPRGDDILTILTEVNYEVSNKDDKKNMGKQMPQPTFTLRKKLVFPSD
Outline: (§1)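 Isolated enzymes (ICE, caspase-3, caspase-8) were assayed with fluorogenic substrates following the supplier's kit protocol. Cleavage was followed for 30 min at 37 °C by fluorescence (excitation 390 nm, emission 460 nm). IC50 was calculated as [I]/((Vo/Vi) − 1) from the initial velocities with (Vi) and without (Vo) inhibitor.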

[4] = molecular target: T1, Caspase-3 (Homo sapiens, UniProt P42574); assay: Inhibition of Caspase 3; outline: as §1
T1 sequence (P42574 whole entry): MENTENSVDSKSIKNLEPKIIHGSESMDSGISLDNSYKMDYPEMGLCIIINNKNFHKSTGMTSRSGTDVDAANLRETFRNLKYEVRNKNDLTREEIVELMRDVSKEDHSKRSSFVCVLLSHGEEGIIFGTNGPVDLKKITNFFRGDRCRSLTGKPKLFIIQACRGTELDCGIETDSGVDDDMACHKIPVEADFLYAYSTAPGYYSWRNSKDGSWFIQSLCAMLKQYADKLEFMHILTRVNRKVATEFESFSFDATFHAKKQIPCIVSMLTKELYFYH

[5] = molecular target: T2, Caspase-1 (Homo sapiens, UniProt P29466); assay: Inhibition of ICE; outline: as §1
T2 sequence (P29466 whole entry): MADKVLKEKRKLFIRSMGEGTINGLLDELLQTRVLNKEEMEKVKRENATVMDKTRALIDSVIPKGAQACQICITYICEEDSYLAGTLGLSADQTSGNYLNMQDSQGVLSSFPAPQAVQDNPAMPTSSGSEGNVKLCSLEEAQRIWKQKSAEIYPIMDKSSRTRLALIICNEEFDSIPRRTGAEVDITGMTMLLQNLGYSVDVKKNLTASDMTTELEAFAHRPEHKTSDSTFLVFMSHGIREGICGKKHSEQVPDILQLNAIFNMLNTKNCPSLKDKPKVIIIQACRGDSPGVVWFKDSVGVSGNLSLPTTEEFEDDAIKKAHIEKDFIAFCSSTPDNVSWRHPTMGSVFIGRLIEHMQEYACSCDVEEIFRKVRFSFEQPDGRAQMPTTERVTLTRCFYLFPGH

Compound | IC50 [1] [nM] | Selectivity ratio [2] | IC50 [3] [nM] | IC50 [4] [nM] | IC50 [5] [nM]
O=C(CN1CCSC[C@H](NC(=O)c2ccccc2)C1=O)N[C@H]1CC(=O)OC1O (some centres undefined) | 1700 | > 100 | 5200 | > 10000 | 350
CCO[C@@H]1OC(=O)C[C@@H]1NC(=O)[C@@H]1CCCN2C(=O)CC[C@H](NC(=O)c3nccc4ccccc34)C(=O)N12 [PRALNACASAN] | 190 | – | – | 1300 | –
O=C(CN1CCSC[C@H](NC(=O)c2cc3ccccc3s2)C1=O)N[C@H]1CC(=O)OC1O (some centres undefined) | 640 | > 100 | 9500 | > 10000 | 80
O=C(CN1CCSC[C@H](NC(=O)c2ccc3ccccc3c2)C1=O)N[C@H]1CC(=O)OC1O (some centres undefined) | 480 | > 100 | 9400 | > 10000 | 30
O=C(CN1CCSC[C@H](NC(=O)c2cccc(C(F)(F)F)c2)C1=O)N[C@H]1CC(=O)OC1O (some centres undefined) | 1000 | > 100 | > 10000 | > 10000 | 150

Other lines, results leading:

IC50 [1] [nM] | Selectivity ratio [2] | IC50 [3] [nM] | IC50 [4] [nM] | IC50 [5] [nM] | Compound
3400 | > 100 | – | – | – | O=C(CN1CCS(=O)(=O)C[C@H](NC(=O)c2cccc(C(F)(F)F)c2)C1=O)N[C@H]1CC(=O)OC1O (some centres undefined)
3200 | > 100 | > 10000 | > 10000 | 2300 | O=C(CN1CCS(=O)(=O)C[C@H](NC(=O)c2ccccc2)C1=O)N[C@H]1CC(=O)OC1O (some centres undefined)
1700 | > 100 | 8500 | > 10000 | 320 | O=C(CN1CCS(=O)(=O)C[C@H](NC(=O)c2cc3ccccc3s2)C1=O)N[C@H]1CC(=O)OC1O (some centres undefined)
1400 | > 100 | 5000 | > 10000 | 130 | O=C(CN1CCS(=O)(=O)C[C@H](NC(=O)c2nccc3ccccc23)C1=O)N[C@H]1CC(=O)OC1O (some centres undefined)
730 | > 100 | 7000 | > 10000 | 70 | O=C(CN1CCSC[C@H](NC(=O)c2nccc3ccccc23)C1=O)N[C@H]1CC(=O)OC1O (some centres undefined)
1100 | > 100 | > 10000 | > 10000 | 150 | O=C(CN1CCS(=O)(=O)C[C@H](NC(=O)c2ccc3ccccc3c2)C1=O)N[C@H]1CC(=O)OC1O (some centres undefined)
